Bioassay records from PubChem BioAssay.
HTR5A ag ctr: HTR5A agonism, opioid heterodimer counter-screen; HTR5A agonist assay, luminescence, cell-based; activation, % at 9.3 µM; 340,000 tested, 0.61% active; in the data active means activation mostly above about 9.5%, no sharp cut-off; inactive means mostly below about 7.6%
MC4R antagonist: antagonists of human melanocortin 4 receptor (MC4R) | P32245 | MC4R-expressing cells, MTII-stimulated cAMP, LANCE TR-FRET | inhibition, % at 6.5 µM | 360,000 tested, 0.48% active;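 active means inhibition above its plate's cutoff, the mean of tested wells on that plate plus 3 SD, cut at about 29% in these data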
Target sequence (P32245 whole entry, looked up): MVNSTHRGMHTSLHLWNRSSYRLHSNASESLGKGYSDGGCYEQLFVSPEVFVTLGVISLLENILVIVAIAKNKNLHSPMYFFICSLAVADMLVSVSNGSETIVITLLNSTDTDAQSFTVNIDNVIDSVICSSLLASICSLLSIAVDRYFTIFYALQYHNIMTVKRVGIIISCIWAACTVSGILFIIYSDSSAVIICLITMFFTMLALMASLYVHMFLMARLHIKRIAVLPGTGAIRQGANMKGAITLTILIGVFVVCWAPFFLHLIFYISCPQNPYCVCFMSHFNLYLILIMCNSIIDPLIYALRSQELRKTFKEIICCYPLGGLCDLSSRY
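System: U2OS-MC4R stable cell line; Technique: Eu-cAMP/anti-cAMP TR-FRET, emission 671 nm; Repeats: single well per compound; Also added: Melanotan II; Dosing: one concentration, 6.5 µM nominal; Schedule: 30-min compound, 1-h challenge, 1-h detection, room temperature.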
HTR5A inv ctr: counter-screen for OPRM1-OPRD1 inverse agonists: human HTR5A inverse agonism. P47898. HTR5A cell line, luminescence. inhibition, % at 9.3 µM. 340,000 tested, 0.083% active. AID 504634; in the data active means inhibition mostly above about 23%, no sharp cut-off; inactive means mostly below about 18%
OPRM1-OPRD1 inv: inverse agonists of human mu-delta opioid receptor heterodimerization; cell-based MOR-DOR heterodimer luminescence, inverse agonism; inhibition, % at 9.3 µM; 340,000 tested, 0.21% active; AID 504357; in the data active means inhibition above about 22%, passing the limit was not always enough
OPRM1-OPRD1 ag: OPRM1-OPRD1 heterodimerization agonism; cells, luminescence; 340,000 tested, 0.3% active; activation, % at 9.3 µM; AID 504326; in the data active means activation above about 18%
MC4R barr agon: agonists of human melanocortin 4 receptor (MC4R) beta-arrestin; P32245; 360,000 tested, 0.98% active; activation, % at 8.9 µM; U2OS MC4R beta-arrestin complementation, luminescence; percent of melanotan II response, DMSO zero;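 active means activation above a per-plate cutoff, the mean activation of sample wells on that plate plus 3 SD, cut at about 8% in these data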
cAMP nonselect: counter-screen for MC4R antagonists: nonselective cAMP signaling inhibitors; inhibition, % at 6.5 µM; 1,600 tested, 26% active; shares compounds with MC4R antagonist; parental U2OS, forskolin cAMP, LANCE TR-FRET; AID 602193;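 active means mean inhibition over triplicates above the low-control well mean plus 3 SD, set per campaign, cut at about 13% in these data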;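 further: signal is single emission at 671 nm which falls as cellular cAMP rises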
MC4R antag conf: human MC4R cAMP antagonism confirmation | shares compounds with MC4R antagonist | MC4R-expressing cells, MTII-stimulated cAMP, TR-FRET | inhibition, % at 6.5 µM | 1,600 tested, 27% active | AID 602195; in the data active means inhibition above about 29%
Numbers stand for hits; i = inactive; nt = no result shown; + = active, no number; ! = a repeat was not active. Most compounds without a hit are left out; they make up all but 2.4% or so of the library.

SMILES	HTR5A ag ctr	MC4R antagonist	HTR5A inv ctr	OPRM1-OPRD1 inv	OPRM1-OPRD1 ag	MC4R barr agon	cAMP nonselect	MC4R antag conf
CC(=O)OC1OCCOC1NC(=S)Nc1ccc(C)cc1 (stereo unspecified)	i	32	i	i	i	i	i	i
Cc1ccc(-n2nc3c(c2NC(=O)c2ccc(S(=O)(=O)N4CCOCC4)cc2)CSC3)c(C)c1	i	32.3	i	i	i	i	i	i
COc1cc(OC)cc(Oc2ccc(S(=O)(=O)N3CCCCC3)cc2[N+](=O)[O-])c1	i	29.6	i	i	i	i	i	i
COCCN(C(=O)COC(=O)CCS(=O)(=O)c1ccccc1)c1c(N)n(Cc2ccccc2)c(=O)[nH]c1=O	i	i	i	i	i	i	nt	nt
COC(=O)COc1ccc(S(=O)(=O)N2CCN(c3ccccc3F)CC2)cc1	i	41.8	i	i	i	i	13.9	33.3
COC(=O)/C=C/c1ccc(OC(=O)c2ccncc2)cc1	i	i	i	i	i	i	nt	nt
CSCCC(NC(=O)c1ccc([N+](=O)[O-])cc1Cl)C(=O)OC(C)C(=O)NCc1ccco1 (stereo unspecified)	i	29	i	i	i	i	i	i
CC1CC(=O)Nc2ccccc2N1C(=O)CSc1nnnn1C(C)C (stereo unspecified)	i	i	i	i	i	i	nt	nt
O=C(c1ccc(Cl)c(S(=O)(=O)N2CCCCC2)c1)N1CCCC(C(F)(F)F)C1 (stereo unspecified)	i	i	i	i	i	i	nt	nt
Cc1ccc(S(=O)(=O)N(C)C)cc1NC(=O)C1CCCCN1S(=O)(=O)c1ccccc1 (stereo unspecified)	i	i	i	i	i	i	nt	nt
COc1ccc(NS(=O)(=O)c2cccc(C(=O)NCC(c3cccs3)N3CCOCC3)c2)cc1 (stereo unspecified)	i	i	i	i	i	i	nt	nt
COc1ccccc1S(=O)(=O)N(C)C[C@@H]1OCc2cnnn2CCCC(=O)N([C@@H](C)CO)C[C@H]1C	nt	i	nt	nt	nt	i	nt	nt
COc1ccc(C(=O)CC(=O)C(=O)Nc2cc(C)ccc2C)cc1	i	i	i	i	i	i	nt	nt
Cc1ccc2nc(N3C(=O)C(O)=C(C(=O)c4ccc(C)o4)C3c3cccc(O)c3)sc2c1 (stereo unspecified)	i	31	i	i	i	i	i	i
Cc1nn(CC(=O)Nc2ccccn2)c(C)c1Br	i	32.3	i	i	i	i	i	i
Cc1cccc(N2CCN(S(=O)(=O)c3ccc4c(c3)CCCN4C(=O)C3CCC3)CC2C)c1 (stereo unspecified)	i	i	i	i	i	i	nt	nt
Cc1cc(C(=O)CCl)c(C)n1CCc1ccc(F)cc1	i	30.5	i	i	i	i	i	33.3
Cc1nn(Cc2ccccc2)c(Cl)c1/C=C/C(=O)OC(C(=O)NC(N)=O)C(C)C (stereo unspecified)	i	i	i	i	i	i	nt	nt
COC(=O)c1sc(N2C(=O)C(O)=C(C(=O)c3ccc(C)o3)C2c2ccc(OC)c(OC)c2)nc1C (stereo unspecified)	i	188	i	i	i	i	i	i
C/C(=N\NC(=S)NCc1ccccc1)c1ccc(Br)cc1	i	i	i	i	i	i	nt	nt
CCOC(=O)CNc1nc(Cl)nc(Nc2ccc(Cl)cc2)n1	i	i	i	i	i	i	nt	nt
COc1ccc(NC(=O)c2cc(-c3ccccn3)nc3ccccc23)cc1S(=O)(=O)N(C)C	i	i	i	i	i	i	nt	nt
CC(C)c1c(C(=O)N/N=C/c2cccc(OCc3ccccc3)c2)nnn1-c1nonc1N	i	i	i	i	i	i	nt	nt
CC(C)C1C(c2ccccc2)N(C)C(c2ccccc2)CC1(O)c1ccccc1 (stereo unspecified)	i	28.5	i	i	i	i	i	i
CNc1ccccc1C(=O)OC	i	i	i	i	i	i	nt	nt
SMILES	HTR5A ag ctr	MC4R antagonist	HTR5A inv ctr	OPRM1-OPRD1 inv	OPRM1-OPRD1 ag	MC4R barr agon	cAMP nonselect	MC4R antag conf
CCOC(=O)c1c(NC(=O)C[n+]2ccc(N(C)C)cc2)sc(C)c1C	i	30	i	i	i	i	i	i
CC/C(=N/Nc1ccc(Cl)cc1)c1cnnc(SC)n1	i	i	i	i	i	i	nt	nt
CN(C)c1ccc(-n2cccc2/C=C/[N+](=O)[O-])cc1	i	39	i	i	i	i	i	31
Cc1cccc(C(=O)OCC(=O)NC(C)CCc2ccccc2)c1O (stereo unspecified)	i	i	i	i	i	i	nt	nt
Cc1cc(C(=O)O)ccc1-c1ccc(/C=C2\NC(=O)N(Cc3ccccc3Cl)C2=O)o1	i	37	i	i	i	i	i	i
CCOc1cc(/C=C2\N=C(C)OC2=O)cc(Cl)c1OCC(=O)OC	i	i	i	i	i	i	nt	nt
O=C(/C=C/c1cn(-c2ccccc2)nc1-c1cccs1)NCCN1CCOCC1	i	i	i	i	i	i	nt	nt
N#Cc1ccccc1NC(=O)CSc1nnc(-c2ccncc2)o1	i	30.2	i	i	i	i	i	i
COc1ccc(C2=CC(=O)C[C@H](COCc3ccccc3)N(C(=O)OC(C)(C)C)O2)cc1	i	i	i	i	i	i	nt	nt
COc1cc(/C=C(\C#N)C(=O)Nc2ccc(C(=O)O)cc2)ccc1OC(=O)c1cccc(F)c1	i	i	i	i	i	i	nt	nt
O=C(NCc1ccc2c(c1)OCO2)c1nc(Cn2ccc([N+](=O)[O-])n2)no1	i	31.4	i	i	i	i	i	i
C=C1CC2(OC1=O)c1ccccc1CCc1ccccc12	i	31.6	i	i	i	i	38.6	i
S=c1[nH]ncn2c1cc1oc3ccccc3c12	i	33.6	i	i	i	i	22.3	41.1
Cc1ccc(-c2nn(-c3ccccc3)cc2C(=O)Nc2ccc(C(=O)O)cc2)cc1	i	33	i	i	i	i	i	i
CCC1S/C(=N/N=C/c2cccs2)NC1=O (stereo unspecified)	i	i	i	i	i	i	nt	nt
NC(N)=NS(=O)(=O)c1ccc(N/C=C\C(=O)c2ccncc2)cc1	i	31	i	i	i	i	i	i
CCCCn1c(N)c(N(CCC(C)C)C(=O)CCCc2nc3ccccc3s2)c(=O)[nH]c1=O	i	29.9	i	i	i	i	i	i
C=CCn1c(CSc2ccccc2[N+](=O)[O-])n[nH]c1=S	i	i	i	i	i	i	nt	nt
COc1cc(OC)cc(OC(=O)C2CCN(C(=O)c3ccc(Cl)cc3)CC2)c1	i	29.1	i	i	i	i	i	i
COc1ccc(OCc2cc(C(=O)NC3CCOC(C)(C)C3)no2)c2ccccc12 (stereo unspecified)	i	i	i	i	i	i	nt	nt
